# Experimental data pooled from the literature.
# Each line is one published result; the experiments were not run side by side.
# Target: Acetylcholinesterase (ache, Electrophorus electricus, UniProt O42275)
# Observed: enzyme activity
# Action: inhibitor
# Method: Ellman
SMILES,notes,IC50 [µM]
O=C(NNS(=O)(=O)c1ccc(Br)cc1)C(=O)NNS(=O)(=O)c1ccc(Br)cc1,with preincubation,3.28
O=C(NCCN1CCN(Cc2ccccc2)CC1)c1cc2cccc(O)c2o1,,20
CC1=C(C)C(=O)O[C@@H]([C@](C)(O)[C@H]2CC[C@H]3[C@@H]4[C@@H]5O[C@@H]5[C@@]5(O)CC=CC(=O)[C@]5(C)[C@H]4CC[C@]23C)C1,,107
COc1cc2c(cc1OC)CN(S(=O)(=O)CCc1cn(-c3cnc4ccccc4c3)nn1)CC2,,0.028
CC=C1[C@H]2C=C(C)C[C@]1(N)c1cc(I)c(=O)[nH]c1C2,,14.1
COc1cccc2cc(C(=O)NCC3CCN(Cc4ccccc4)CC3)oc12,,19.9
CC=C1[C@H]2C=C(C)C[C@]1(N(C)C)c1ccc(=O)[nH]c1C2,,0.61
Cc1c(C(=O)[C@H]2[C@H](c3c[nH]c4ccccc34)[C@H]3CSCN3[C@]23C(=O)Nc2cc(Cl)ccc23)cnn1-c1ccccc1,,> 100
CCOc1ccc(C=NNC(=S)NCC(=O)c2ccc(-c3ccccc3)cc2)cc1,,460
Cc1c(C(=O)[C@H]2[C@H](c3c[nH]c4ccc(Br)cc34)[C@H]3CSCN3[C@]23C(=O)Nc2ccc([N+](=O)[O-])cc23)cnn1-c1ccccc1,,24.1
C#CCN(C)c1nc(NCCCC2CCN(Cc3ccccc3)CC2)c(C#N)cc1C#N,,0.00619
O=C(NCC1CCN(Cc2ccccc2)CC1)c1cc2ccccc2o1,,30
CC=C1[C@H]2C=C(C)C[C@]1(N)c1cc(OCC)c(=O)[nH]c1C2,,0.22
CCOc1ccc(C=NNC(=S)NCC(=O)c2ccccc2O)cc1,,420
Cc1c(C(=O)[C@H]2[C@H](c3c[nH]c4ccccc34)[C@H]3CCCN3[C@]23C(=O)Nc2cc(Cl)ccc23)cnn1-c1ccccc1,,> 100
CC=C1[C@H]2C=C(C)C[C@]1(N)c1cc(OCCC)c(=O)[nH]c1C2,,10.2
C#CCN(C)c1nc(NCCCCC2CCN(Cc3ccccc3)CC2)c(C#N)cc1C#N,,0.00074
Cc1c(C(=O)[C@H]2[C@H](c3c[nH]c4ccccc34)[C@H]3CSCN3[C@]23C(=O)Nc2ccccc23)cnn1-c1ccccc1,,57.1
CC=C1[C@H]2C=C(C)C[C@]1(N)c1cc(N)c(=O)[nH]c1C2,,0.32
Cc1c(C(=O)[C@H]2[C@H](c3cn(C)c4ccccc34)[C@H]3CSCN3[C@]23C(=O)Nc2ccccc23)cnn1-c1ccccc1,,> 100
CC=C1[C@H]2C=C(C)C[C@]1(N)c1cc(C)c(=O)[nH]c1C2,,0.35
